Assay results from ChEMBL document CHEMBL1687753, “Mitochondrial DNA depletion and respiratory chain activity in primary human subcutaneous adipocytes treated with nucleoside analogue reverse transcriptase inhibitors” (Antimicrob Agents Chemother, 2010).
The source made the active and inactive calls. The calls are words filed in the database; no cut-off is given here.

Assays:
[1] = Toxicity in human subcutaneous preadipocytes assessed as acquisition of adipocyte shape at 0.1 uM after 30 days using oil red O fluorescence staining by conventional fluorescence microscopy; format: cell-based; conditions: 720 h
Method in brief: (§1)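 On day 30 of differentiation with drug present from day 0, cells were fixed in 10% formalin and stained with 0.21% oil red O. Staining was viewed by fluorescence and light microscopy. For quantification, dye was extracted with isopropanol and read at 495 nm, also adjusted for viable cell number. Five independent experiments.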

[2] = Toxicity in human subcutaneous preadipocytes assessed as effect on mitochondrial membrane potential at 0.1 uM after 30 days using JC-1 red/green fluorescence dye by flow cytometry analysis; format: cell-based; conditions: 720 h
Method in brief: (§2)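 Pooled primary human subcutaneous preadipocytes (passage ≤4) were differentiated with drug or DMSO vehicle from day 0 and cultured 30 days. Staining with the JC-1 kit was followed by flow cytometry, and the JC-1 red/green fluorescence intensity ratio was used as the membrane potential read-out. CCCP served as the depolarization control. Three independent experiments, means ± SEM.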

[3] = Toxicity in human subcutaneous preadipocytes assessed as decrease of PPARgamma expression at 0.1 uM after 18 days by RT-PCR analysis; format: cell-based; conditions: 432 h
Method in brief: (§3)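 Differentiating preadipocytes were harvested at day 18. RNA from three plates was pooled and reverse transcribed, and qRT-PCR was run with 42 cycles of 94/55/72°C. Values were normalized to transferrin receptor or beta-actin by standard curve. Triplicates from three independent experiments.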

[4] = Toxicity in human subcutaneous preadipocytes assessed as triacylglyceride droplets at 0.1 uM after 30 days using oil red O fluorescence staining by conventional fluorescence microscopy; format: cell-based; conditions: 720 h
Method in brief: (§4)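 Preadipocytes were differentiated with a hormone cocktail (IBMX for the first 7 days, dexamethasone, insulin, indomethacin; high-glucose DMEM for days 0–18), with drug or vehicle present from day 0 to day 30. Cells were fixed in 10% formalin, stained with 0.21% oil red O in 60% isopropanol, and imaged by fluorescence microscopy. Quantification was by isopropanol extraction at 495 nm, optionally adjusted for viable cells.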

[5] = Toxicity in human subcutaneous preadipocytes assessed as cell death at 0.1 uM after 30 days using […]; format: cell-based; conditions: 720 h
Method in brief: (§5)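 Trypan blue exclusion counted by microscopy at each medium change every fifth day during 30 days of drug exposure in differentiating pooled preadipocytes. Final viability was calculated by excluding the cumulative percentage of dead cells. Five independent experiments.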

Homo sapiens [6] = test: Inhibition of electron transport protein complex 1/3 in human subcutaneous preadipocytes at 0.1 uM after 30 to 60 days by photometric analysis; format: cell-based
Method in brief: (§6)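 Pooled primary human abdominal subcutaneous preadipocytes induced to differentiate with drug (DMSO vehicle, ≤0.1%) added at day 0 and kept to day 30 or 60. Cells sonicated twice for 10 s; substrates added to lysates and conversion by complexes I+III, II+III, IV, V and citrate synthase read photometrically at 37°C. Three independent experiments.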

[7] = Toxicity in human subcutaneous preadipocytes assessed as decrease of mitochondrial DNA abundance at 0.1 uM after 30 days by RT-PCR analysis; format: cell-based; conditions: 720 h
Method in brief: (§7)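 mtDNA content of differentiated preadipocytes at day 30 or 60 of drug exposure was measured by real-time quantitative PCR with human-specific primers. Absolute copy numbers came from serial dilutions of plasmid standards. Three independent experiments.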

Homo sapiens [8] = test: Inhibition of citrate synthase in human subcutaneous preadipocytes at 0.1 uM after 30 to 60 days by photometric analysis; format: cell-based; method in brief: as §6
[9] = Toxicity in human subcutaneous preadipocytes assessed as decrease of mitochondrial DNA copy number per cell at 0.1 uM after 60 days by RT-PCR analysis; format: cell-based; design: scale not given: the % may be the effect or the level left; conditions: 1440 h; method in brief: as §7
[10] = Toxicity in human subcutaneous preadipocytes assessed as decrease of C/EBPalpha expression at 0.1 uM after 18 days by RT-PCR analysis; format: cell-based; conditions: 432 h; method in brief: as §3
[11] = Toxicity in fully differentiated human subcutaneous preadipocytes assessed as cell death at 0.1 uM after 30 days using […]; conditions: 720 h; method in brief: as §5
[12] = Toxicity in human subcutaneous preadipocytes assessed as decrease of cell viability measured every 5 days at 0.1 uM after 30 days using […]; format: cell-based; conditions: 720 h; method in brief: as §5
[13] = Toxicity in human subcutaneous preadipocytes assessed as decrease of adiponectin expression at 0.1 uM after 30 days by ELISA; format: cell-based; conditions: 720 h
Method in brief: (§8)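 Adiponectin secreted into the medium over days 25 to 30 of drug exposure in differentiating preadipocytes was measured by sandwich ELISA of culture supernatant. Three independent experiments.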

Homo sapiens [14] = test: Inhibition of electron transport protein complex 4 in human subcutaneous preadipocytes at 0.1 uM after 30 to 60 days by photometric analysis; format: cell-based; method in brief: as §6
[15] = Toxicity in human subcutaneous preadipocytes assessed as decrease of cell cultures at 0.1 uM after 30 days using oil red O fluorescence staining by conventional fluorescence microscopy; format: cell-based; conditions: 720 h; method in brief: as §1
[16] = Toxicity in human subcutaneous preadipocytes assessed as decrease of insulin-sensitizing adipokine expression at 0.1 uM after 30 days by RT-PCR analysis; format: cell-based; conditions: 720 h
Method in brief: (§9)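 Adiponectin mRNA at day 30 was measured by qRT-PCR normalized to transferrin receptor or beta-actin, using pooled RNA and cDNA. Triplicates from three independent experiments.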

[17] = Toxicity in human subcutaneous preadipocytes assessed as effect on mitochondrial mass at 0.1 uM after 30 days using […] by flow cytometry analysis; format: cell-based; conditions: 720 h
[18] = Toxicity in human subcutaneous preadipocytes assessed as decrease of mitochondrial DNA abundance at 0.1 uM after 60 days by RT-PCR analysis; format: cell-based; conditions: 1440 h; method in brief: as §7
Homo sapiens [19] = test: Inhibition of electron transport protein complex 5 in human subcutaneous preadipocytes at 0.1 uM after 30 to 60 days by photometric analysis; format: cell-based; method in brief: as §6
[20] = Toxicity in human subcutaneous preadipocytes assessed as decrease of C/EBPalpha expression at 3 uM after 18 days by RT-PCR analysis; format: cell-based; conditions: 432 h; method in brief: as §3
Homo sapiens [21] = test: Inhibition of electron transport protein complex 2/3 in human subcutaneous preadipocytes at 0.1 uM after 30 to 60 days by photometric analysis; format: cell-based; method in brief: as §6
[22] = Toxicity in human subcutaneous preadipocytes assessed as decrease of PPARgamma expression at 3 uM after 18 days by RT-PCR analysis; format: cell-based; conditions: 432 h; method in brief: as §3
[23] = Toxicity in human subcutaneous preadipocytes assessed as effect on mitochondrial membrane potential at 6 uM after 30 days using JC-1 red/green fluorescence dye by flow cytometry analysis; format: cell-based; conditions: 720 h; method in brief: as §2
[24] = Toxicity in human subcutaneous preadipocytes assessed as decrease of cell cultures at 6 uM after 30 days using oil red O fluorescence staining by conventional fluorescence microscopy; format: cell-based; conditions: 720 h; method in brief: as §1
[25] = Toxicity in human subcutaneous preadipocytes assessed as acquisition of adipocyte shape at 6 uM after 30 days using oil red O fluorescence staining by conventional fluorescence microscopy; format: cell-based; conditions: 720 h; method in brief: as §1
[26] = Toxicity in human subcutaneous preadipocytes assessed as effect on mitochondrial mass at 6 uM after 30 days using […] by flow cytometry analysis; format: cell-based; conditions: 720 h
Homo sapiens [27] = test: Inhibition of electron transport protein complex 1/3 in human subcutaneous preadipocytes at 6 uM after 30 to 60 days by photometric analysis; format: cell-based; method in brief: as §6
[28] = Toxicity in human subcutaneous preadipocytes assessed as decrease of adiponectin expression at 6 uM after 30 days by ELISA; format: cell-based; conditions: 720 h; method in brief: as §8
[29] = Toxicity in human subcutaneous preadipocytes assessed as decrease of C/EBPalpha expression at 6 uM after 18 days by RT-PCR analysis; format: cell-based; design: scale not given: the % may be the effect or the level left; conditions: 432 h; method in brief: as §3
Homo sapiens [30] = test: Inhibition of electron transport protein complex 4 in human subcutaneous preadipocytes at 6 uM after 30 to 60 days by photometric analysis; format: cell-based; method in brief: as §6
Homo sapiens [31] = test: Inhibition of electron transport protein complex 5 in human subcutaneous preadipocytes at 6 uM after 30 to 60 days by photometric analysis; format: cell-based; method in brief: as §6
[32] = Toxicity in fully differentiated human subcutaneous preadipocytes assessed as cell death at 6 uM after 30 days using […]; conditions: 720 h; method in brief: as §5
Homo sapiens [33] = test: Inhibition of citrate synthase in human subcutaneous preadipocytes at 6 uM after 30 to 60 days by photometric analysis; format: cell-based; method in brief: as §6
[34] = Toxicity in human subcutaneous preadipocytes assessed as decrease of mitochondrial DNA abundance at 6 uM after 30 days by RT-PCR analysis; format: cell-based; conditions: 720 h; method in brief: as §7
[35] = Toxicity in human subcutaneous preadipocytes assessed as triacylglyceride droplets at 6 uM after 30 days using oil red O fluorescence staining by conventional fluorescence microscopy; format: cell-based; conditions: 720 h; method in brief: as §4
[36] = Toxicity in human subcutaneous preadipocytes assessed as decrease of PPARgamma expression at 6 uM after 18 days by RT-PCR analysis; format: cell-based; design: scale not given: the % may be the effect or the level left; conditions: 432 h; method in brief: as §3
[37] = Toxicity in human subcutaneous preadipocytes assessed as cell death at 6 uM after 30 days using […]; format: cell-based; conditions: 720 h; method in brief: as §5
[38] = Toxicity in human subcutaneous preadipocytes assessed as decrease of cell viability measured every 5 days at 6 uM after 30 days using […]; format: cell-based; conditions: 720 h; method in brief: as §5
[39] = Toxicity in human subcutaneous preadipocytes assessed as decrease of insulin-sensitizing adipokine expression at 6 uM after 30 days by RT-PCR analysis; format: cell-based; conditions: 720 h; method in brief: as §9
Homo sapiens [40] = test: Inhibition of electron transport protein complex 2/3 in human subcutaneous preadipocytes at 6 uM after 30 to 60 days by photometric analysis; format: cell-based; method in brief: as §6

SMILES: Nc1ccn([C@H]2CC[C@@H](CO)O2)c(=O)n1 [ZALCITABINE]
- Activity [1]: Non-toxic
- Activity [2]: Non-toxic
- Activity [3]: Non-toxic
- Activity [4]: Non-toxic
- Activity [5]: Toxic
- inhibition (Homo sapiens [6]): inactive
- Activity [7]: Toxic
- inhibition (Homo sapiens [8]): inactive
- Activity [9]: 50%
- Activity [10]: Non-toxic
- Activity [11]: Toxic
- Activity [12]: Toxic
- Activity [13]: Non-toxic
- inhibition (Homo sapiens [14]): inactive
- Activity [15]: Toxic
- Activity [16]: Non-toxic
- Activity [17]: Non-toxic
- Activity [18]: Toxic
- inhibition (Homo sapiens [19]): inactive
- Activity [20]: Non-toxic
- inhibition (Homo sapiens [21]): inactive
- Activity [22]: Non-toxic

SMILES: Cc1cn([C@H]2C[C@H](N=[N+]=[N-])[C@@H](CO)O2)c(=O)[nH]c1=O [ZIDOVUDINE]
- Activity [23]: Non-toxic
- Activity [24]: Toxic
- Activity [25]: Non-toxic
- Activity [26]: Non-toxic
- inhibition (Homo sapiens [27]): inactive
- Activity [28]: Non-toxic
- Activity [29]: 40%
- inhibition (Homo sapiens [30]): inactive
- inhibition (Homo sapiens [31]): inactive
- Activity [32]: Toxic
- inhibition (Homo sapiens [33]): inactive
- Activity [34]: Non-toxic
- Activity [35]: Non-toxic
- Activity [36]: 40%
- Activity [37]: Toxic
- Activity [38]: Toxic
- Activity [39]: Non-toxic
- inhibition (Homo sapiens [40]): inactive
